# Shown is part of a subset that was picked to be rich in hits.
# E-selectin induc – E-selectin induction on HUVECs | P16581 | HUVEC E-selectin immunofluorescence imaging; normalized: neutral wells 0, TNF-alpha wells 100 | activation, % at 7.58 µM | actives 0.37% (n = 260,000) | AID 686992;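 active means mean E-selectin-positive cell signal at least 10% of the positive control, reached in at least 60% of replicates, without over 20% cell loss; inconclusive means no rule given, readout overlaps actives, possibly toxicity-flagged; inactive means the rest, including those meeting only one limit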
# Target sequence (P16581 whole entry, looked up): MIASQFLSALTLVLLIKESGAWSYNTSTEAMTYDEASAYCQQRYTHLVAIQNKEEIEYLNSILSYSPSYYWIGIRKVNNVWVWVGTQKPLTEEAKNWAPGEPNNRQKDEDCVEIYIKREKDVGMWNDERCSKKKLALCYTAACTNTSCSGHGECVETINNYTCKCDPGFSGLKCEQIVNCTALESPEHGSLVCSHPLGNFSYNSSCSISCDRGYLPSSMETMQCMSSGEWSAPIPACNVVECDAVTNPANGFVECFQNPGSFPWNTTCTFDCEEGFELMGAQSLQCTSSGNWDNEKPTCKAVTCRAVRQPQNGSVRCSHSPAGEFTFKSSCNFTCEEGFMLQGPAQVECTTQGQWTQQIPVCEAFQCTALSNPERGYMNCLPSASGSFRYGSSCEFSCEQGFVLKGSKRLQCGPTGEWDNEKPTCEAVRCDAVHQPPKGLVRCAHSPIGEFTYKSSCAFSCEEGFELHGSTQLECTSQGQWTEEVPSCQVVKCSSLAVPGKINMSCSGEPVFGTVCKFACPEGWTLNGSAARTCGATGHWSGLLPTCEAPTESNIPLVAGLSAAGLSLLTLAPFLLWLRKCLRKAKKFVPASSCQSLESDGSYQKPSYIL
#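 Read-out basis: % PE-positive cells; Test system: HUVEC primary endothelial cells; Technique: immunofluorescence imaging; Dosing: single-point compound dose.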
# XiGFP reactiv – activators of X-chromosome reactivation in mouse fibroblasts; XiGFP mouse fibroblasts, % GFP-positive cells imaging, 3 d; cells co-treated with 5-aza-dC sensitizer; scaled so ellipticine positive control = 100%; activation, % at 7.58 µM; actives 0.055% (n = 360,000); AID 743238;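 active means mean normalized replicate activation at least 10% and every replicate at or above 10%; inconclusive means only one of the two criteria met; inactive means mean below 10% and not all replicates reach 10%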;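 further: 0% = median of on-plate neutral control wells and 100% = ellipticine 6 µM median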
#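 Material: XiGFP fibroblasts, SV40-immortalized. Buffer or medium: DMEM plus 5-aza-dC sensitizer. Compound: single concentration per compound, delivered by pin transfer. Times: 3 days compound exposure. Controls: ellipticine 6 µM.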
# * marks the source's active call; other numbers are inactive results; ? = inconclusive; . = not tested or not shown.
SMILES,E-selectin induc,XiGFP reactiv
O=C(c1ccc(F)cc1)N1CC[C@@H]2[C@H]1c1cc(C3=CCCCC3)ccc1N[C@@H]2CO,1,0
COc1ccc(S(=O)(=O)N(C)C[C@H]2Oc3ccc(NC(=O)Nc4ccc5c(c4)OCO5)cc3CC(=O)N([C@@H](C)CO)C[C@@H]2C)cc1,-17,0
COc1ccccc1NC(=S)N1CCCCCC1,65*,0
Cc1sc2ncnc(N/N=C/c3cccc(O)c3)c2c1C,.,0
Cc1noc(C)c1S(=O)(=O)Nc1ccc2c(c1)C(=O)N([C@H](C)CO)C[C@@H](C)[C@@H](CN(C)Cc1ccc(Cl)c(Cl)c1)O2,.,0
c1ccc(Cc2cc[n+](Cc3ccccn3)cc2)cc1,45*,0
CC(=O)c1cccc(NC(=O)C2=CC(c3ccco3)=NS(=O)(=O)N2C)c1,.,0
CC(=O)N1[C@H](C(=O)NC2Cc3ccccc3C2)[C@@H](CO)[C@@H]2Cn3c(ccc(-c4ccncc4)c3=O)[C@@H]21,0,0
C[C@@H]1CN([C@@H](C)CO)C(=O)c2cc(NS(=O)(=O)c3cccs3)ccc2O[C@@H]1CN(C)C(=O)Nc1ccc2c(c1)OCO2,36*,0
Cc1nn(CCS(=O)(=O)c2ccc(Cl)cc2)c(C)c1Br,78*,0
C[C@H]1CN([C@@H](C)CO)C(=O)c2cccc(NC(=O)Nc3ccc(F)cc3)c2O[C@@H]1CN(C)C(=O)NC1CCCCC1,69*,1
C[C@H]1CN([C@@H](C)CO)C(=O)c2cccc(NC(=O)Nc3ccc(F)cc3)c2O[C@H]1CN(C)CC1CCCCC1,34*,-1
COc1ccc(S(=O)(=O)Nc2cccc3c2O[C@H](CN(C)C(=O)Nc2c(C)noc2C)[C@H](C)CN([C@@H](C)CO)C3=O)cc1,63*,0
COc1ccc(C#Cc2ccc3c(c2)[C@H]2[C@H](CCN2Cc2ccncc2)[C@H](CO)N3)cc1,2,0
CO[C@H]1CN(C)C(=O)c2ccc(NC(=O)c3ccccc3)cc2OC[C@H](C)NC[C@@H]1C,0,1
C[C@@H]1CN([C@H](C)CO)C(=O)Cc2cc(NC(=O)Cc3ccccc3)ccc2O[C@H]1CN(C)S(C)(=O)=O,68*,0
COCC(=O)N1CC2(CCN(Cc3ccccc3)CC2)c2c(n(C)c3cc(OC)ccc23)[C@H]1CO,0,0
CC(C)NC(=O)N(C)C[C@H]1Oc2ncccc2C(=O)N(C)C[C@@H]1C,.,0
O=C(C[C@@H]1CC[C@H]2[C@@H](COC[C@H](O)CN2Cc2ccccc2)O1)N[C@@H]1CCN(Cc2ccccc2)C1,0,0
COc1cc2c3nnc(-c4ccccc4)c-3cn(Cc3ccc(F)cc3)c2cc1OC,.,0
COc1ccc2c3c(n(C)c2c1)[C@@H](CO)N(C(=O)c1ccccn1)CC31CCN(C)CC1,0,0
C[C@H]1CN([C@@H](C)CO)C(=O)c2cc(NC(=O)Cc3cn(C)c4ccccc34)ccc2O[C@@H]1CN(C)Cc1ccc2c(c1)OCO2,-8,-1
CC(C)c1ccc(NC(=O)CCCN2C(=O)NC(C)(C)C2=O)cc1,0,0
CC(=O)N1Cc2ccccc2C(C)CC12CCCCC2 (stereo not given),1,0
CCC(=O)N1CC2(C1)CN(Cc1ccccc1Cl)[C@H](CO)c1[nH]c3cc(OC)ccc3c12,0,0
SMILES,E-selectin induc,XiGFP reactiv
CC[C@H]1CC=CC[C@H](C)Oc2ccccc2C(=O)N(C)[C@@H](Cc2ccccc2)C(=O)N1 (mixture of isomers),.,0
COc1cc2c3nnc(-c4ccc(F)cc4)c-3cn(Cc3ccc(C)cc3)c2cc1OC,1,98*
C[C@@H]1CN([C@@H](C)CO)C(=O)c2cc(NC(=O)Nc3ccc4c(c3)OCO4)ccc2O[C@H]1CN(C)C,45*,-1
CCOC(=O)C(=O)C1=CN(Cc2ccccc2)C=C(C#N)C1,52*,0
C[C@@H]1CN([C@@H](C)CO)C(=O)c2cccc(NC(=O)NC3CCCCC3)c2O[C@H]1CN(C)Cc1ccc(C(F)(F)F)cc1,0,0
Cc1cccc(C=Nc2ccc3c4c(cccc24)CC3)c1O,.,0
COc1ccc(S(=O)(=O)N(C)C[C@H]2Oc3ccc(NS(=O)(=O)c4cn(C)cn4)cc3C(=O)N([C@H](C)CO)C[C@H]2C)cc1,0,-1
O=C(Cc1ccncc1)Nc1ccc2c(c1)[C@@H]1C[C@H](CC(=O)N3CCCCC3)O[C@@H](CO)[C@@H]1O2,0,0
C[C@H]1CN([C@@H](C)CO)C(=O)c2cccc(NC(=O)C3CCOCC3)c2O[C@H]1CN(C)Cc1ccc(Oc2ccccc2)cc1,?,0
C[C@@H]1CN([C@@H](C)CO)C(=O)Cc2cc(NS(=O)(=O)c3cccs3)ccc2O[C@@H]1CN(C)S(=O)(=O)c1ccc(Cl)cc1,0,-1
COc1cc(Cl)c(CC(=O)c2c[nH]c3ccccc23)cc1OC,0,0
CCCNC(=O)[C@@H]1[C@@H](CO)[C@@H]2Cn3c(ccc(C4=CCCC4)c3=O)[C@H]1N2C(=O)CC,0,0
CCN(CC)CCCNC(=O)c1cc2c(=O)n(CC)c3ccccc3c2s1,11,0
O=C(C1CC1)N1CC[C@@H]2[C@H](CO)Nc3ccc(C#Cc4ccc(F)cc4)cc3[C@@H]21,34*,1
COc1ccc(N(C(=O)c2snc(C(N)=O)c2N)C(C(=O)NCc2ccc(F)cc2)c2ccc(C)o2)c(OC)c1 (stereo not given),17,0
Cc1c(C#N)c(NC(=O)CCl)n(Cc2ccccc2)c1C,.,0
C[C@@H]1CN([C@@H](C)CO)C(=O)c2cc(C3=CCCCC3)cnc2O[C@H]1CN(C)C(=O)NC1CCCC1,117*,-1
C[C@H]1CN([C@@H](C)CO)C(=O)c2cc(NC(=O)NC3CCCCC3)ccc2O[C@@H]1CN(C)S(=O)(=O)c1ccc(Cl)cc1,449*,0
C[C@H](CO)N1C[C@H](C)[C@H](CN(C)Cc2ccc(Oc3ccccc3)cc2)Oc2c(NC(=O)c3ccc(-c4nccs4)cc3)cccc2C1=O,-1,-1
C[C@@H]1CN([C@H](C)CO)C(=O)Cc2cc(NC(=O)Nc3ccc(F)cc3)ccc2O[C@H]1CN(C)S(=O)(=O)c1ccccc1,-3,-1
COc1ccc2c3c([nH]c2c1)[C@H](CO)N(C)CC31CN(C(=O)c2ccccc2F)C1,.,0
Cc1ccc(-c2nn(-c3ccccn3)c(=O)c3ccccc23)cc1,0,0
COc1ccc(S(=O)(=O)Nc2ccc3c(c2)C(=O)N([C@@H](C)CO)C[C@H](C)[C@H](CN(C)S(=O)(=O)c2ccc(Cl)cc2)O3)cc1,59*,0
C[C@@H]1CCCCO[C@H](CN(C)Cc2ccc(C(=O)Nc3ccccc3N)cc2)[C@@H](C)CN([C@@H](C)CO)C(=O)c2cc(N(C)C)ccc2O1,.,-1
CO[C@@H]1CN(C)C(=O)c2cc(NC(=O)Cc3ccccc3)ccc2OC[C@H](C)NC[C@H]1C,0,0
SMILES,E-selectin induc,XiGFP reactiv
CCOC(=O)[C@]12CCC=C1N(CCC1=CCCCC1)C(=O)[C@H](CC(=O)NCCc1ccccc1OC)C2,180*,0
CCOC(=O)c1c(-c2ccc(OC)cc2)csc1/N=C/N(C)C,0,0
O=S(=O)(c1ccccc1)N1CC2(C1)[C@H](c1ccccc1)[C@H](CO)N2CC1CC1,0,0
COc1ccc(C(=O)N2CC(c3ccccc3)CC2=O)cc1 (stereo not given),83*,0
Cc1ccccc1CNc1ncnc2cc(Cl)ccc12,51*,0
O=C(C1CCCC1)N1CC[C@@H]2[C@H](CO)Nc3ccc(C4=CCCCC4)cc3[C@@H]21,50*,0
CC(=O)N1C[C@@H]2C(c3ccccc3)[C@H](C1)N2C(=O)NC(C)C (stereo not given in full),.,0
C=CCNC(=S)NC(=O)c1oc2ccccc2c1C,49*,0
CCCCN(C)CCNS(=O)(=O)c1ccc2c(c1)n(C)c(=O)c(=O)n2C,164*,0
CC(C)NC(=O)Nc1ccc2c(c1)C(=O)N([C@H](C)CO)C[C@H](C)[C@H](CN(C)Cc1ccc(-c3ccccc3)cc1)O2,0,0
C[C@H](CO)N1C[C@H](C)[C@@H](CN(C)S(C)(=O)=O)Oc2ccc(NC(=O)C3CCCCC3)cc2C1=O,-12,0

# Screening results (PubChem)
